Source: ChEMBL document CHEMBL1137056, “Synthesis of fluorinated analogues of SJG-136 and their DNA-binding potential” (Bioorg Med Chem Lett, 2004)

What was measured:
Type in all cases: functional
Bos taurus [1] = species: Bos taurus; test: Increase in melting point temperature after 36 hr of incubation [1:5] as measurement of DNA binding affinity using calf thymus DNA
Procedure, shortened: (§1)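 Thermal denaturation of calf thymus DNA, 100 µM DNA with 20 µM ligand (1:5 ligand:DNA molar ratio). Buffer was aqueous 10 mM sodium phosphate with 1 mM EDTA, pH 7.00. Mixtures were incubated at 37°C for the stated time, then the shift in helix melting temperature versus DNA alone was recorded. DNA-only Tm is the mean of 10 determinations.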

Bos taurus [2] = species: Bos taurus; test: Increase in melting point temperature after 0h of incubation [1:5 ratio] as measurement of DNA binding affinity using calf thymus DNA; procedure, shortened: as §1
Bos taurus [3] = species: Bos taurus; test: Increase in melting point temperature after 18 hr of incubation [1:5] as measurement of DNA binding affinity using calf thymus DNA; procedure, shortened: as §1

Compound | ΔTm (Bos taurus [1]) | ΔTm (Bos taurus [2]) | ΔTm (Bos taurus [3])
COc1cc2c(cc1OCCCCOc1cc3c(cc1OC)C(=O)N1CC(=C(F)F)C[C@H]1C=N3)N=C[C@@H]1CC(=C(F)F)CN1C2=O | 6.5 °C | 2.1 °C | 5.2 °C
COc1cc2c(cc1O)N=C[C@@H]1CC(=C(F)F)CN1C2=O | 2.2 °C | 1 °C | 1.7 °C
COc1cc2c(cc1OCCCOc1cc3c(cc1OC)C(=O)N1CCC[C@H]1C=N3)N=C[C@@H]1CCCN1C2=O | 15.7 °C | 10.2 °C | 15.1 °C
COc1cc2c(cc1O)N=C[C@@H]1CCCN1C2=O | 0.7 °C | 0.3 °C | 0.7 °C
COc1cc2c(cc1OCCCOc1cc3c(cc1OC)C(=O)N1CC(=C(F)F)C[C@H]1C=N3)N=C[C@@H]1CC(=C(F)F)CN1C2=O | 24.9 °C | 20.8 °C | 24.6 °C
C=C1C[C@H]2C=Nc3cc(OCCCOc4cc5c(cc4OC)C(=O)N4CC(=C)C[C@H]4C=N5)c(OC)cc3C(=O)N2C1 | – | 25.7 °C | 33.6 °C
COc1cc2c(cc1OCCCCCOc1cc3c(cc1OC)C(=O)N1CC(=C(F)F)C[C@H]1C=N3)N=C[C@@H]1CC(=C(F)F)CN1C2=O | 21.3 °C | 16.2 °C | 19.2 °C
